Measurements taken from ChEMBL document CHEMBL1147643 (J Med Chem, 2006).
Substitutions are numbered along the chain they refer to. Active and inactive are the calls of the source. No cut-off for these calls is given here.

How the values were obtained:
[1] = biological target: T1, Adenosine receptor A3 (Homo sapiens) (UniProt P0DMS8); assay: Inhibition of [125I]I-AB-MECA binding to wild type adenosine A3 receptor expressed in COS7 cells at 10 uM; format: cell-based; details: COS-7
T1 sequence (whole entry): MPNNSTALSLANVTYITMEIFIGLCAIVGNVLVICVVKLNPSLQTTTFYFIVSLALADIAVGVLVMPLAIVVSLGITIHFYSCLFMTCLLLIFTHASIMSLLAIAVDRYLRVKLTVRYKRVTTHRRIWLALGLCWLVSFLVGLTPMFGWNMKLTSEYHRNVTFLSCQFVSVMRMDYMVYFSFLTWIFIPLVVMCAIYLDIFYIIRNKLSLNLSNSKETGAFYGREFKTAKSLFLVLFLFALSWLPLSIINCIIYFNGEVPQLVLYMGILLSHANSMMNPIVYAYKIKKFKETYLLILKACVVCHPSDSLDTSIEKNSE

Adenosine receptor A3 [2] = biological target: T2, Adenosine receptor A3 (Homo sapiens, UniProt P0DMS8, H272E); assay: Displacement of [125I]I-AB-MECA from human adenosine A3 receptor H272E mutant expressed in COS7 cells; format: cell-based, COS-7
T2 sequence (P0DMS8 whole entry H272E): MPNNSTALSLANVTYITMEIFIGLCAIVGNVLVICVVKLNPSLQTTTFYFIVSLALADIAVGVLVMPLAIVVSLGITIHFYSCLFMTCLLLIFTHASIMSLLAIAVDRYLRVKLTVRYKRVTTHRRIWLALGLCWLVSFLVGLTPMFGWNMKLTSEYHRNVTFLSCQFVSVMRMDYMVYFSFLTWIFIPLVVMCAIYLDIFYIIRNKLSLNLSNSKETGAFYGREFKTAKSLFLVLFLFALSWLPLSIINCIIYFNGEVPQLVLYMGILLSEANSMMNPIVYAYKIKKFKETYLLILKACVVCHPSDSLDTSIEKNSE

[3] = biological target: T3, Adenosine receptor A1 (Homo sapiens) (UniProt P30542); assay: Inhibition of human adenosine A1 receptor expressed in CHO cells at 10 uM; format: cell-based
T3 sequence (whole entry): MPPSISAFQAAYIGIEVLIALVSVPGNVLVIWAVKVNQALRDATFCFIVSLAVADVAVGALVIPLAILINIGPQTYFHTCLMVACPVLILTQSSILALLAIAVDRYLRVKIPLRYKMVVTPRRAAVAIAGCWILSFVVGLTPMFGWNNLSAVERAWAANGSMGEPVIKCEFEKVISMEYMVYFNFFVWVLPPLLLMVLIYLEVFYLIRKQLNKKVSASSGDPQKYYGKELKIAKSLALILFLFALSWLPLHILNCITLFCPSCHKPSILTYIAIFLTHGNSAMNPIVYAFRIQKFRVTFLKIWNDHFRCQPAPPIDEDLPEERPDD

[4] = biological target: Adenosine receptor A2a (Homo sapiens) (UniProt P29274); assay: Inhibition of human adenosine A2A receptor expressed in CHO cells at 10 uM; format: cell-based
Sequence of Adenosine receptor A2a (Homo sapiens) (P29274 whole entry): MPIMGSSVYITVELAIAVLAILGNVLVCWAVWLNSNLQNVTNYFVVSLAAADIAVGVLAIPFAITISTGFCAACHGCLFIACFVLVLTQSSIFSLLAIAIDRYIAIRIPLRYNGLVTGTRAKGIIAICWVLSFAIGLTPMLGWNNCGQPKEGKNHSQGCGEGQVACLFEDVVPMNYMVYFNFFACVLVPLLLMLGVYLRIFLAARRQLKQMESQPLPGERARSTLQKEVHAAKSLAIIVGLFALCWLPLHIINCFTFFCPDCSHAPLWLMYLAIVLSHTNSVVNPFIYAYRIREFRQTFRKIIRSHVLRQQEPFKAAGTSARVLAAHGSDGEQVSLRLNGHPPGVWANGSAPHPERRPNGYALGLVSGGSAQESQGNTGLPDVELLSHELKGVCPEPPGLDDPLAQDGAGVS

Adenosine receptor A3 [5] = biological target: Adenosine receptor A3 (Homo sapiens, UniProt P0DMS8, T94E); assay: Displacement of [125I]I-AB-MECA from human adenosine A3 receptor T94E mutant expressed in COS7 cells; format: cell-based, COS-7
Sequence of Adenosine receptor A3 (Homo sapiens, UniProt P0DMS8, T94E) (P0DMS8 whole entry T94E): as the sequence (P0DMS8 whole entry H272E) above, with T94E, E272H counted along it
Procedure, shortened: (§1)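 Receptor cDNA, wild-type or mutant with mutations confirmed by sequencing, transiently transfected into COS-7 cells with Lipofectamine 2000. […] Displacement of agonist radioligand [125I]I-AB-MECA measured; Ki values derived.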

Adenosine receptor A3 [6] = biological target: T4, Adenosine receptor A3 (Homo sapiens, UniProt P0DMS8); assay: Displacement of [125I]I-AB-MECA from wild type adenosine A3 receptor expressed in COS7 cells; format: cell-based, COS-7
T4 sequence (P0DMS8 whole entry): T1 sequence (whole entry)

Adenosine receptor A3 [7] = biological target: Adenosine receptor A3 (Homo sapiens, UniProt P0DMS8, T94A); assay: Displacement of [125I]I-AB-MECA from human adenosine A3 receptor T94A mutant expressed in COS7 cells; format: cell-based, COS-7; procedure, shortened: as §1
Sequence of Adenosine receptor A3 (Homo sapiens, UniProt P0DMS8, T94A) (P0DMS8 whole entry T94A): as the sequence (P0DMS8 whole entry H272E) above, with T94A, E272H counted along it

Adenosine receptor A3 [8] = biological target: Adenosine receptor A3 (Homo sapiens, UniProt P0DMS8, H272D); assay: Displacement of [125I]I-AB-MECA from human adenosine A3 receptor H272D mutant expressed in COS7 cells; format: cell-based, COS-7; procedure, shortened: as §1
Sequence of Adenosine receptor A3 (Homo sapiens, UniProt P0DMS8, H272D) (P0DMS8 whole entry H272D): as the sequence (P0DMS8 whole entry H272E) above, with E272D counted along it

[9] = system: T5, Adenosine receptor A3 (Homo sapiens), P0DMS8 [H272E]; assay: (§2) Activity against human adenosine A3 receptor H272E mutant expressed in COS7 cells as measured by accumulation of inositol phosphate by PLC assay; format: functional, cell-based; details: COS-7
T5 sequence (whole entry): T1 sequence (whole entry) with H272E

[10] = biological target: T1, Adenosine receptor A3 (Homo sapiens); assay: Activity against human wild type adenosine A3 receptor expressed in COS7 cells as measured by accumulation of inositol phosphate by PLC assay; format: functional, cell-based; details: COS-7
Adenosine receptor A3 [11] = biological target: Adenosine receptor A3 (Homo sapiens, UniProt P0DMS8, Q167E); assay: Displacement of [125I]I-AB-MECA from human adenosine A3 receptor Q167E mutant expressed in COS7 cells; format: cell-based, COS-7; procedure, shortened: as §1
Sequence of Adenosine receptor A3 (Homo sapiens, UniProt P0DMS8, Q167E) (P0DMS8 whole entry Q167E): as the sequence (P0DMS8 whole entry H272E) above, with Q167E, E272H counted along it

[12] = system: T5, Adenosine receptor A3 (Homo sapiens), P0DMS8 [H272E]; assay: Inhibition of [125I]I-AB-MECA binding to human adenosine A3 receptor H272E mutant expressed in COS7 cells at 10 uM; format: cell-based; details: COS-7
[13] = biological target: T6, Adenosine receptor A2b (Homo sapiens) (UniProt P29275); assay: Activity against adenosine A2B receptor expressed in CHO cells by stimulation of cAMP production at 10 uM; format: functional, cell-based
T6 sequence (whole entry): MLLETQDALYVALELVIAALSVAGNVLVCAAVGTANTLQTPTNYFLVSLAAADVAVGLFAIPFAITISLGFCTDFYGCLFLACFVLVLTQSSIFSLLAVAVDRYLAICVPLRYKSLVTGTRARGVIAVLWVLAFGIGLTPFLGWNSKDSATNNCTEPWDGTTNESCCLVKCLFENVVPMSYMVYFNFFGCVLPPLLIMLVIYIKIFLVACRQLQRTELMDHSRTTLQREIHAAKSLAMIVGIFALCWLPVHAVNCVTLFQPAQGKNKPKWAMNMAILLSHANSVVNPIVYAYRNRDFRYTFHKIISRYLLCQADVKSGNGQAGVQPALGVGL

Adenosine receptor A3 [14] = biological target: T2, Adenosine receptor A3; assay: as §2; format: functional, cell-based, COS-7

| SMILES | inhibition [1] | Ki (Adenosine receptor A3 [2]) | inhibition [3] | inhibition [4] | Ki (Adenosine receptor A3 [5]) | Ki (Adenosine receptor A3 [6]) | Ki (Adenosine receptor A3 [7]) | Ki (Adenosine receptor A3 [8]) | Activity [9] | Activity [10] | Ki (Adenosine receptor A3 [11]) | inhibition [12] | Activity [13] | EC50 (Adenosine receptor A3 [14]) |
| --- | --- | --- | --- | --- | --- | --- | --- | --- | --- | --- | --- | --- | --- | --- |
| CNC(=O)[C@H]1O[C@@H](n2cnc3c(NCc4cccc(I)c4)ncnc32)[C@H](O)[C@@H]1NC(N)=O | 5% | 2.7 µM | < 10% | < 10% | – | – | – | – | – | – | – | – | – | – |
| CC(=O)NC[C@H]1[C@@H](O)[C@H](n2cnc3c(NCc4cccc(I)c4)ncnc32)O[C@@H]1CO | 15% | 0.7 µM | – | – | > 10 µM | > 10 µM | > 10 µM | 1 µM | – | – | > 10 µM | – | – | – |
| NC[C@H]1[C@@H](O)[C@H](n2cnc3c(NCc4cccc(I)c4)ncnc32)O[C@@H]1CO | – | 0.61 µM | – | – | 10 µM | 9.5 µM | 10.7 µM | 0.85 µM | – | – | > 10 µM | – | – | – |
| NNC(=O)[C@H]1O[C@@H](n2cnc3c(N)ncnc32)[C@H](O)[C@@H]1O | – | > 10 µM | – | – | – | 1.5 µM | – | – | – | – | – | – | – | – |
| COc1ccc(Cl)cc1CNc1ncnc2c1ncn2[C@@H]1O[C@H](CO)[C@@H](CN)[C@H]1O | – | 0.709 µM | – | – | > 10 µM | 13.8 µM | 9.8 µM | 2 µM | – | – | > 10 µM | – | – | – |
| CNC(=O)[C@H]1O[C@@H](n2cnc3c(NC)ncnc32)[C@H](O)[C@@H]1NC(N)=O | 7% | – | < 10% | < 10% | – | – | – | – | – | – | – | 7% | – | – |
| NC[C@H]1[C@@H](O)[C@H](n2cnc3c(N)ncnc32)O[C@@H]1CO | 3% | – | – | – | – | – | – | – | – | – | – | 2% | – | – |
| CNc1ncnc2c1ncn2[C@@H]1O[C@H](CO)[C@@H](NC(N)=O)[C@H]1O | 3% | – | < 10% | < 10% | – | – | – | – | – | – | – | 30% | – | – |

Results, then the molecule that gave them:

| inhibition [1] | Ki (Adenosine receptor A3 [2]) | inhibition [3] | inhibition [4] | Ki (Adenosine receptor A3 [5]) | Ki (Adenosine receptor A3 [6]) | Ki (Adenosine receptor A3 [7]) | Ki (Adenosine receptor A3 [8]) | Activity [9] | Activity [10] | Ki (Adenosine receptor A3 [11]) | inhibition [12] | Activity [13] | EC50 (Adenosine receptor A3 [14]) | SMILES |
| --- | --- | --- | --- | --- | --- | --- | --- | --- | --- | --- | --- | --- | --- | --- |
| – | 0.186 µM | – | – | 2 µM | 2.26 µM | 1.37 µM | 0.14 µM | inactive | inactive | – | – | – | – | CNC(=O)[C@H]1O[C@@H](n2cnc3c(NCc4cccc(I)c4)ncnc32)[C@H](O)[C@@H]1N=[N+]=[N-] |
| – | 0.592 µM | – | – | 0.85 µM | 0.557 µM | – | 0.39 µM | – | – | 7.2 µM | – | – | – | CNC(=O)[C@H]1O[C@@H](n2cnc3c(NCc4cc(Cl)ccc4OC)ncnc32)[C@H](O)[C@@H]1CN |
| 47% | 0.2 µM | 34% | < 10% | – | – | – | – | – | – | – | – | – | – | NC(=O)N[C@H]1[C@@H](O)[C@H](n2cnc3c(NCc4cccc(I)c4)nc(Cl)nc32)O[C@@H]1CO |
| – | 0.23 µM | – | – | – | 0.022 µM | – | – | inactive | inactive | – | – | – | – | [N-]=[N+]=NC[C@H]1S[C@@H](n2cnc3c(NCc4cccc(I)c4)ncnc32)[C@H](O)[C@@H]1O |
| 9% | 0.22 µM | < 10% | < 10% | > 10 µM | > 10 µM | > 10 µM | 0.47 µM | – | – | > 100 µM | – | inactive | 0.18 µM | NC(=O)N[C@H]1[C@@H](O)[C@H](n2cnc3c(NCc4cccc(I)c4)ncnc32)O[C@@H]1CO |
| – | 0.185 µM | – | – | 0.11 µM | 0.137 µM | 0.12 µM | 0.12 µM | – | – | 0.57 µM | – | – | – | CNC(=O)[C@H]1O[C@@H](n2cnc3c(NCc4cccc(I)c4)ncnc32)[C@H](O)[C@@H]1CN |
